Data as given in ChEMBL document CHEMBL2384906, “Biological activity, design, synthesis and structure activity relationship of some novel derivatives of curcumin containing sulfonamides” (Eur J Med Chem, 2013).
Converted amounts (≈) assume the structure as drawn. The source made the active and inactive calls. No cut-off for these calls is given here.

Tests used:
Staphylococcus aureus [1] = assay: Antimicrobial activity against Staphylococcus aureus ATCC 11632 after 24 hrs by broth micro serial dilution method; type: functional; conditions: ATCC 11632, 24 h
How it was run: (§1)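 This was broth microdilution in autoclaved Mueller-Hinton broth. 150 µL of compound per well was serially diluted […], and 50 µL of test organism was added. Plates were incubated 24 h at 37 °C and optical density was read.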

Curvularia lunata [2] = assay: Antifungal activity against Curvularia lunata MTCC 581 assessed as zone of inhibition at 40 uM after 48 hrs by disc diffusion method; type: functional; conditions: MTCC 581, 48 h, read-out: IZ
How it was run: (§2)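 Spores from 4-day potato dextrose agar cultures, suspended in sterile water at 1.5 × 10⁵ CFU/mL. 0.2 mL was spread on potato dextrose agar. 5 mm filter-paper discs soaked with test compound were laid on the lawn. Incubation was 48 h at 28 °C, then the inhibition zone was measured in mm. Fluconazole was the positive control and acetone the negative control.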

Bacillus cereus [3] = assay: Antimicrobial activity against Bacillus cereus MTCC 7350 assessed as diameter of inhibition zone at 80 uM after 24 hrs by Kirby -Baur disc diffusion method; type: functional; conditions: MTCC 7350, 24 h, read-out: DIZ
How it was run: (§3)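 Kirby-Bauer disc diffusion was used. Acetone stocks (160 µM) were serially doubled down to 80, 40 and 20 µM. 4 µL of each went onto 5 mm sterile paper discs, which were dried 30 min at 50 °C. Inoculum was 1.5 × 10⁸ CFU/mL diluted to 3 × 10² CFU/mL, and 50 µL was spread on Mueller-Hinton agar. After 24 h at 37 °C the inhibition-zone diameter was measured. Ciprofloxacin served as positive control.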

Curvularia lunata [4] = assay: Antifungal activity against Curvularia lunata MTCC 581 after 48 hrs; type: functional; conditions: MTCC 581, 48 h
Curvularia lunata [5] = assay: Antifungal activity against Curvularia lunata MTCC 581 assessed as zone of inhibition at 80 uM after 48 hrs by disc diffusion method; type: functional; conditions: MTCC 581, 48 h, read-out: IZ; how it was run: as §2
Aspergillus niger [6] = assay: Antifungal activity against Aspergillus niger MTCC 1108 assessed as zone of inhibition at 40 uM after 48 hrs by disc diffusion method; type: functional; conditions: MTCC 1108, 48 h, read-out: IZ; how it was run: as §2
Aspergillus niger [7] = assay: Antifungal activity against Aspergillus niger MTCC 1108 after 48 hrs; type: functional; conditions: MTCC 1108, 48 h
Staphylococcus aureus [8] = assay: Antimicrobial activity against Staphylococcus aureus ATCC 11632 assessed as diameter of inhibition zone at 40 uM after 24 hrs by Kirby -Baur disc diffusion method; type: functional; conditions: ATCC 11632, 24 h, read-out: DIZ; how it was run: as §3
Bacillus cereus [9] = assay: Antimicrobial activity against Bacillus cereus MTCC 7350 after 24 hrs by broth micro serial dilution method; type: functional; conditions: MTCC 7350, 24 h; how it was run: as §1
Staphylococcus aureus [10] = assay: Antimicrobial activity against Staphylococcus aureus ATCC 11632 assessed as diameter of inhibition zone at 80 uM after 24 hrs by Kirby -Baur disc diffusion method; type: functional; conditions: ATCC 11632, 24 h, read-out: DIZ; how it was run: as §3
Aspergillus flavus [11] = assay: Antifungal activity against Aspergillus flavus MTCC 1021 after 48 hrs; type: functional; conditions: MTCC 1021, 48 h
Trichoderma viride [12] = assay: Antifungal activity against Trichoderma viride MTCC 1107 after 48 hrs; type: functional; conditions: MTCC 1107, 48 h
Bacillus cereus [13] = assay: Antimicrobial activity against Bacillus cereus MTCC 7350 assessed as diameter of inhibition zone at 20 uM after 24 hrs by Kirby -Baur disc diffusion method; type: functional; conditions: MTCC 7350, 24 h, read-out: DIZ; how it was run: as §3
Salmonella typhi [14] = assay: Antimicrobial activity against Salmonella typhi ATCC 23564 assessed as diameter of inhibition zone at 40 uM after 24 hrs by Kirby -Baur disc diffusion method; type: functional, Salmonella enterica subsp. enterica serovar Typhi; conditions: Salmonella enterica, ATCC 23564, 24 h; read-out: DIZ
Salmonella typhi [15] = assay: Antimicrobial activity against Salmonella typhi ATCC 23564 assessed as diameter of inhibition zone at 20 uM after 24 hrs by Kirby -Baur disc diffusion method; type: functional, Salmonella enterica subsp. enterica serovar Typhi; conditions: Salmonella enterica, ATCC 23564, 24 h; read-out: DIZ
Pseudomonas aeruginosa [16] = assay: Antimicrobial activity against Pseudomonas aeruginosa ATCC 15499 assessed as diameter of inhibition zone at 80 uM after 24 hrs by Kirby -Baur disc diffusion method; type: functional; conditions: ATCC 15499, 24 h, read-out: DIZ; how it was run: as §3
Staphylococcus aureus [17] = assay: Antimicrobial activity against Staphylococcus aureus ATCC 11632 assessed as diameter of inhibition zone at 20 uM after 24 hrs by Kirby -Baur disc diffusion method; type: functional; conditions: ATCC 11632, 24 h, read-out: DIZ; how it was run: as §3
Aspergillus flavus [18] = assay: Antifungal activity against Aspergillus flavus MTCC 1021 assessed as zone of inhibition at 40 uM after 48 hrs by disc diffusion method; type: functional; conditions: MTCC 1021, 48 h, read-out: IZ; how it was run: as §2
Bacillus cereus [19] = assay: Antimicrobial activity against Bacillus cereus MTCC 7350 assessed as diameter of inhibition zone at 40 uM after 24 hrs by Kirby -Baur disc diffusion method; type: functional; conditions: MTCC 7350, 24 h, read-out: DIZ; how it was run: as §3
Trichoderma viride [20] = assay: Antifungal activity against Trichoderma viride MTCC 1107 assessed as zone of inhibition at 20 uM after 48 hrs by disc diffusion method; type: functional; conditions: MTCC 1107, 48 h, read-out: IZ; how it was run: as §2
Salmonella typhi [21] = assay: Antimicrobial activity against Salmonella typhi ATCC 23564 assessed as diameter of inhibition zone at 80 uM after 24 hrs by Kirby -Baur disc diffusion method; type: functional, Salmonella enterica subsp. enterica serovar Typhi; conditions: Salmonella enterica, ATCC 23564, 24 h; read-out: DIZ
Trichoderma viride [22] = assay: Antifungal activity against Trichoderma viride MTCC 1107 assessed as zone of inhibition at 40 uM after 48 hrs by disc diffusion method; type: functional; conditions: MTCC 1107, 48 h, read-out: IZ; how it was run: as §2
Aspergillus niger [23] = assay: Antifungal activity against Aspergillus niger MTCC 1108 assessed as zone of inhibition at 80 uM after 48 hrs by disc diffusion method; type: functional; conditions: MTCC 1108, 48 h, read-out: IZ; how it was run: as §2
Curvularia lunata [24] = assay: Antifungal activity against Curvularia lunata MTCC 581 assessed as zone of inhibition at 20 uM after 48 hrs by disc diffusion method; type: functional; conditions: MTCC 581, 48 h, read-out: IZ; how it was run: as §2
Aspergillus flavus [25] = assay: Antifungal activity against Aspergillus flavus MTCC 1021 assessed as zone of inhibition at 80 uM after 48 hrs by disc diffusion method; type: functional; conditions: MTCC 1021, 48 h, read-out: IZ; how it was run: as §2
HeLa = assay: Cytotoxicity against human HeLa cells after 24 hrs by MTT assay; type: functional, cell-based
How it was run: (§4)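 The MTT assay seeded 5 × 10⁴ cells per well and grew them 24 h in RPMI 1640 with compound at 2.5–200 µM. Medium without cells was the blank and adriamycin the positive control. MTT was added for 4 h at 37 °C, formazan was solubilised, and absorbance was read at 570 nm. IC50 is the concentration that cuts viability 50% against untreated cells.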

Pseudomonas aeruginosa [26] = assay: Antimicrobial activity against Pseudomonas aeruginosa ATCC 15499 after 24 hrs by broth micro serial dilution method; type: functional; conditions: ATCC 15499, 24 h; how it was run: as §1
Trichoderma viride [27] = assay: Antifungal activity against Trichoderma viride MTCC 1107 assessed as zone of inhibition at 80 uM after 48 hrs by disc diffusion method; type: functional; conditions: MTCC 1107, 48 h, read-out: IZ; how it was run: as §2
Aspergillus flavus [28] = assay: Antifungal activity against Aspergillus flavus MTCC 1021 assessed as zone of inhibition at 20 uM after 48 hrs by disc diffusion method; type: functional; how it was run: as §2
Escherichia coli [29] = assay: Antimicrobial activity against Escherichia coli ATCC 35218 assessed as diameter of inhibition zone at 80 uM after 24 hrs by Kirby -Baur disc diffusion method; type: functional; conditions: ATCC 35218, 24 h, read-out: DIZ; how it was run: as §3
Escherichia coli [30] = assay: Antimicrobial activity against Escherichia coli ATCC 35218 assessed as diameter of inhibition zone at 20 uM after 24 hrs by Kirby -Baur disc diffusion method; type: functional; conditions: ATCC 35218, 24 h, read-out: DIZ; how it was run: as §3
QG-56 = assay: Cytotoxicity against human QG56 cells after 24 hrs by MTT assay; type: functional, cell-based; how it was run: as §4
HepG2 = assay: Cytotoxicity against human HepG2 cells after 24 hrs by MTT assay; type: functional, cell-based; how it was run: as §4
Salmonella typhi [31] = assay: Antimicrobial activity against Salmonella typhi ATCC 23564 after 24 hrs by broth micro serial dilution method; type: functional, Salmonella enterica subsp. enterica serovar Typhi; conditions: Salmonella enterica, ATCC 23564, 24 h
Pseudomonas aeruginosa [32] = assay: Antimicrobial activity against Pseudomonas aeruginosa ATCC 15499 assessed as diameter of inhibition zone at 40 uM after 24 hrs by Kirby -Baur disc diffusion method; type: functional; conditions: ATCC 15499, 24 h, read-out: DIZ; how it was run: as §3
HCT-116 = assay: Cytotoxicity against human HCT116 cells after 24 hrs by MTT assay; type: functional, cell-based; how it was run: as §4
Pseudomonas aeruginosa [33] = assay: Antimicrobial activity against Pseudomonas aeruginosa ATCC 15499 assessed as diameter of inhibition zone at 20 uM after 24 hrs by Kirby -Baur disc diffusion method; type: functional; conditions: ATCC 15499, 24 h, read-out: DIZ; how it was run: as §3
Aspergillus niger [34] = assay: Antifungal activity against Aspergillus niger MTCC 1108 assessed as zone of inhibition at 20 uM after 48 hrs by disc diffusion method; type: functional; how it was run: as §2
Escherichia coli [35] = assay: Antimicrobial activity against Escherichia coli ATCC 35218 after 24 hrs by broth micro serial dilution method; type: functional; conditions: ATCC 35218, 24 h; how it was run: as §1
Mus musculus = assay: Antiinflammatory activity in mouse assessed as inhibition of carrageenan-induced increase in paw volume at 200 mg/kg administered 1 hr prior to carrageenan challenge measured after 3 hrs relative to control; type: functional
How it was run: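 Mice were fasted 2 h and placed in groups of five. Controls received saline i.p. Phenylbutazone was given at 100 mg/kg i.p., curcumin at 200 mg/kg i.p., and derivatives at 200 mg/kg. After 1 h, 0.1 mL of 1% carrageenan in saline was injected subplantar into the right hind paw. Paw volume was followed by plethysmometer for 3 h, and % inhibition was calculated as (Vc − Vt)/Vc × 100.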

Escherichia coli [36] = assay: Antimicrobial activity against Escherichia coli ATCC 35218 assessed as diameter of inhibition zone at 40 uM after 24 hrs by Kirby -Baur disc diffusion method; type: functional; conditions: ATCC 35218, 24 h, read-out: DIZ; how it was run: as §3

COc1cc(/C=C/C(CC(/C=C/c2ccc(O)c(OC)c2)=N/c2ccc(S(=O)(=O)Nc3ccccn3)cc2)=N\c2ccc(S(=O)(=O)Nc3ccccn3)cc2)ccc1O
MIC (Staphylococcus aureus [1]): 40 µM (≈ 33.2 µg/mL)
zone of inhibition at 40 µM (Curvularia lunata [2]): 9 mm
zone of inhibition at 80 µM (Bacillus cereus [3]): 18 mm
MIC (Curvularia lunata [4]): 80 µM (≈ 66.5 µg/mL)
zone of inhibition at 80 µM (Curvularia lunata [5]): 12 mm
zone of inhibition at 40 µM (Aspergillus niger [6]): 9 mm
MIC (Aspergillus niger [7]): 80 µM (≈ 66.5 µg/mL)
zone of inhibition at 40 µM (Staphylococcus aureus [8]): 17 mm
MIC (Bacillus cereus [9]): 40 µM (≈ 33.2 µg/mL)
zone of inhibition at 80 µM (Staphylococcus aureus [10]): 19 mm
MIC (Aspergillus flavus [11]): > 80 µM
MIC (Trichoderma viride [12]): 20 µM (≈ 16.6 µg/mL)
zone of inhibition at 20 µM (Bacillus cereus [13]): 10 mm
zone of inhibition at 40 µM (Salmonella typhi [14]): 17 mm
zone of inhibition at 20 µM (Salmonella typhi [15]): 12 mm
zone of inhibition at 80 µM (Pseudomonas aeruginosa [16]): 18 mm
zone of inhibition at 20 µM (Staphylococcus aureus [17]): 13 mm
zone of inhibition at 40 µM (Aspergillus flavus [18]): 9 mm
zone of inhibition at 40 µM (Bacillus cereus [19]): 15 mm
zone of inhibition at 20 µM (Trichoderma viride [20]): 10 mm
zone of inhibition at 80 µM (Salmonella typhi [21]): 19 mm
zone of inhibition at 40 µM (Trichoderma viride [22]): 13 mm
zone of inhibition at 80 µM (Aspergillus niger [23]): 12 mm
zone of inhibition at 20 µM (Curvularia lunata [24]): 9 mm
zone of inhibition at 80 µM (Aspergillus flavus [25]): 11 mm
IC50 (HeLa): 50 µM
MIC (Pseudomonas aeruginosa [26]): 40 µM (≈ 33.2 µg/mL)
zone of inhibition at 80 µM (Trichoderma viride [27]): 17 mm
inhibition zone (IZ) (Aspergillus flavus [28]): inactive
zone of inhibition at 80 µM (Escherichia coli [29]): 17 mm
zone of inhibition at 20 µM (Escherichia coli [30]): 12 mm
IC50 (QG-56): 100 µM
IC50 (HepG2): 100 µM
MIC (Salmonella typhi [31]): 40 µM (≈ 33.2 µg/mL)
zone of inhibition at 40 µM (Pseudomonas aeruginosa [32]): 16 mm
IC50 (HCT-116): 50 µM
zone of inhibition at 20 µM (Pseudomonas aeruginosa [33]): 13 mm
inhibition zone (IZ) (Aspergillus niger [34]): inactive
MIC (Escherichia coli [35]): 40 µM (≈ 33.2 µg/mL)
inhibition in vivo at 200 mg/kg (Mus musculus): 9.6%
zone of inhibition at 40 µM (Escherichia coli [36]): 16 mm
